Measured values from ChEMBL document CHEMBL3525963, “Tissue distribution and elimination of [14C]apixaban in rats” (Drug Metab Dispos, 2011).

Legend:
Pancreas [1] = assay: Biodistribution in female Sprague-Dawley rat pancreas at 5 mg/kg, po administered as single dose measured after 0.5 hrs; type: ADME, organism-based; parameters: dose 5 mg/kg, dosed compound name [14C]-apixaban, route oral; conditions: in vivo
How it was run: (§1)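 [¹⁴C]Apixaban given by oral gavage at 5 mg/kg (100 μCi/kg) in 0.5% Tween 80 in Labrafil (1.0 mg/mL dosing solution) to rats fasted overnight through 4 h post-dose. One rat per time point; carcass frozen in hexane/dry ice. Quantitative whole-body autoradiography used 40 µm sagittal sections and a phosphor imaging plate calibrated with [¹⁴C]glucose standards (0.001–6.5 μCi/g). Read-out in µg eq apixaban/g; LLOQ 0.037 μg eq/g.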

Rattus norvegicus [2] = assay: Biodistribution in fetal liver of pregnant Sprague-Dawley rat at 5 mg/kg, po administered as single dose measured after 48 hrs; type: ADME, organism-based; parameters: dose 5 mg/kg, dosed compound name [14C]-apixaban, route oral; conditions: in vivo
How it was run: (§2)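 Fasted pregnant SD rats (n=6, 270-319 g) each received one oral gavage dose of [14C]apixaban, 5 mg/kg (100 μCi/kg), in 0.5% Tween 80/Labrafil. One rat was killed at each of 0.5, 1, 4, 8, 24 and 48 h. Carcasses were frozen in hexane/dry ice, cut into 40 µm sagittal sections, exposed to phosphor plates and quantified against [14C]glucose standards as µg eq/g. LLOQ was 0.037 µg eq/g.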

Rattus norvegicus [3] = assay: Biodistribution in pregnant Sprague-Dawley rat pituitary gland at 5 mg/kg, po administered as single dose measured after 1 hr; type: ADME, organism-based; parameters: dose 5 mg/kg, dosed compound name [14C]-apixaban, route oral; conditions: in vivo
Brain [4] = assay: Biodistribution in female Sprague-Dawley rat brain at 5 mg/kg, po administered as single dose measured after 8 hrs; type: ADME, organism-based; parameters: dose 5 mg/kg, dosed compound name [14C]-apixaban, route oral; conditions: in vivo
How it was run: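 [14C]Apixaban (1.0 mg/mL, 20 μCi/mL in 0.5% Tween 80 in Labrafil) given as a single oral gavage of 5 mg/kg (100 μCi/kg) to fasted female SD rats, one rat per time point. Carcasses were frozen in hexane/dry ice and cut into 40 µm sagittal sections for QWBA against [14C]glucose standards. Brain radioactivity is reported as µg eq/g, with LLOQ 0.037 µg eq/g.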

Rattus norvegicus [5] = assay: Biodistribution in female Sprague-Dawley rat pituitary gland at 5 mg/kg, po administered as single dose measured after 8 hrs; type: ADME, organism-based; parameters: dose 5 mg/kg, dosed compound name [14C]-apixaban, route oral; conditions: in vivo
How it was run: (§3)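 [14C]apixaban (20 μCi/mL in dosing solution) in 0.5% Tween 80 in Labrafil given by oral gavage to fasted female rats, 206-213 g, at 100 μCi/kg. One rat per time point was euthanized and snap-frozen. Sagittal 40 µm whole-body sections were read by QWBA phosphor imaging against [14C]glucose standards. Results are in µg eq apixaban/g, with LLOQ 0.037 μg eq/g.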

Rattus norvegicus [6] = assay: Biodistribution in pregnant Sprague-Dawley rat amnion at 5 mg/kg, po administered as single dose measured after 1 hr; type: ADME, organism-based; parameters: dose 5 mg/kg, dosed compound name [14C]-apixaban, route oral; conditions: in vivo
Rattus norvegicus [7] = assay: Biodistribution in female Sprague-Dawley rat brown fat at 5 mg/kg, po administered as single dose measured after 0.5 hrs; type: ADME, organism-based, Brown adipose tissue; parameters: dose 5 mg/kg, dosed compound name [14C]-apixaban, route oral; conditions: in vivo; how it was run: as §3
Pancreas [8] = assay: Biodistribution in pregnant Sprague-Dawley rat pancreas at 5 mg/kg, po administered as single dose measured after 48 hrs; type: ADME, organism-based; parameters: dose 5 mg/kg, dosed compound name [14C]-apixaban, route oral; conditions: in vivo
How it was run: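 Pregnant SD rats (270-319 g) were fasted overnight and given one oral gavage of 5 mg/kg (100 μCi/kg) in 0.5% Tween 80 in Labrafil. One rat was euthanized per time point (0.5, 1, 4, 8, 24, 48 h) and the carcass frozen. 40 µm sagittal sections were phosphor-imaged against [14C]glucose standards and results reported as µg eq/g; LLOQ 0.037 µg eq/g.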

Rattus norvegicus [9] = assay: Biodistribution in fetal blood of pregnant Sprague-Dawley rat at 5 mg/kg, po administered as single dose measured after 8 hrs; type: ADME, organism-based; parameters: dose 5 mg/kg, dosed compound name [14C]-apixaban, route oral; conditions: in vivo
How it was run: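 Pregnant rats, 270-319 g and fasted overnight, received [14C]apixaban by oral gavage at 100 μCi/kg in 0.5% Tween 80/Labrafil. One dam per time point was euthanized and frozen in hexane/dry ice. Fetal tissue radioactivity was measured by QWBA on 40 µm sagittal sections calibrated with [14C]glucose standards. Values are in µg eq/g, with LLOQ 0.037 μg eq/g.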

Heart [10] = assay: Biodistribution in male Sprague-Dawley rat heart at 5 mg/kg, po administered as single dose measured after 1 hr; type: ADME, organism-based; parameters: dose 5 mg/kg, dosed compound name [14C]-apixaban, route oral; conditions: in vivo; how it was run: as §1
Lung [11] = assay: Biodistribution in female Sprague-Dawley rat lung at 5 mg/kg, po administered as single dose measured after 4 hrs; type: ADME, organism-based; parameters: dose 5 mg/kg, dosed compound name [14C]-apixaban, route oral; conditions: in vivo; how it was run: as §1
Heart [12] = assay: Biodistribution in female Sprague-Dawley rat heart at 5 mg/kg, po administered as single dose measured after 1 hr; type: ADME, organism-based; parameters: dose 5 mg/kg, dosed compound name [14C]-apixaban, route oral; conditions: in vivo; how it was run: as §1
Thymus = assay: Biodistribution in male Sprague-Dawley rat thymus at 5 mg/kg, po administered as single dose measured after 8 hrs; type: ADME, organism-based; parameters: dose 5 mg/kg, dosed compound name [14C]-apixaban, route oral; conditions: in vivo
Harderian gland = assay: Biodistribution in female Sprague-Dawley rat harderian gland at 5 mg/kg, po administered as single dose measured after 24 hrs; type: ADME, organism-based; parameters: dose 5 mg/kg, dosed compound name [14C]-apixaban, route oral; conditions: in vivo
How it was run: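 Quantitative whole-body autoradiography was run after a single 5 mg/kg (100 μCi/kg) oral gavage to fasted female or pregnant SD rats, one rat per time point. Carcasses were frozen in hexane/dry ice, and 40 µm sagittal sections were dried at −20°C for at least 48 h. Sections were exposed to a phosphor plate alongside [14C]glucose standards (0.001–6.5 µCi/g). Results are µg eq/g, with LLOQ 0.037 µg eq/g.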

[13] = Drug excretion in Sprague-Dawley rat urine assessed as apixaban level at 30 mg/kg, po by HPLC method; conditions: read-out: Compound recovery
Pancreas [14] = assay: Biodistribution in male Sprague-Dawley rat pancreas at 5 mg/kg, po administered as single dose measured after 1 hr; type: ADME, organism-based; parameters: dose 5 mg/kg, dosed compound name [14C]-apixaban, route oral; conditions: in vivo
How it was run: (§4)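 [14C]apixaban (1.0 mg/mL, 20 μCi/mL) in 0.5% Tween 80 in Labrafil, given by oral gavage at 100 μCi/kg to male rats (225-252 g) fasted overnight through 4 h post-dose. One rat per time point. Carcasses frozen in hexane/dry ice and cut into 40 µm sagittal sections. QWBA read on phosphor plates against [14C]glucose standards, reported as µg eq/g. LLOQ 0.037 µg eq/g.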

Rattus norvegicus [15] = assay: Biodistribution in female Sprague-Dawley rat salivary gland at 5 mg/kg, po administered as single dose measured after 0.5 hrs; type: ADME, organism-based; parameters: dose 5 mg/kg, dosed compound name [14C]-apixaban, route oral; conditions: in vivo; how it was run: as §3
Lung [16] = assay: Biodistribution in male Sprague-Dawley rat lung at 5 mg/kg, po administered as single dose measured after 4 hrs; type: ADME, organism-based; parameters: dose 5 mg/kg, dosed compound name [14C]-apixaban, route oral; conditions: in vivo; how it was run: as §4
[17] = Drug level in lactating Sprague-Dawley rat milk at 5 mg/kg, po administered as single dose after 2 hrs; type: ADME, organism-based; parameters: dose 5 mg/kg, dosed compound name [14C]-apixaban, route oral; conditions: in vivo
Liver [18] = assay: Biodistribution in pregnant Sprague-Dawley rat liver at 5 mg/kg, po administered as single dose measured after 4 hrs; type: ADME, organism-based; parameters: dose 5 mg/kg, dosed compound name [14C]-apixaban, route oral; conditions: in vivo; how it was run: as §2
Rattus norvegicus [19] = assay: Biodistribution in female Sprague-Dawley rat brown fat at 5 mg/kg, po administered as single dose measured after 1 hr; type: ADME, organism-based, Brown adipose tissue; parameters: dose 5 mg/kg, dosed compound name [14C]-apixaban, route oral; conditions: in vivo; how it was run: as §3
Rattus norvegicus [20] = assay: Biodistribution in pregnant Sprague-Dawley rat brown fat at 5 mg/kg, po administered as single dose measured after 48 hrs; type: ADME, organism-based, Brown adipose tissue; parameters: dose 5 mg/kg, dosed compound name [14C]-apixaban, route oral; conditions: in vivo; how it was run: as §2
Liver [21] = assay: Biodistribution in pregnant Sprague-Dawley rat liver at 5 mg/kg, po administered as single dose measured after 24 hrs; type: ADME, organism-based; parameters: dose 5 mg/kg, dosed compound name [14C]-apixaban, route oral; conditions: in vivo
Rattus norvegicus [22] = assay: Biodistribution in female Sprague-Dawley rat bone marrow at 5 mg/kg, po administered as single dose measured after 1 hr; type: ADME, organism-based; parameters: dose 5 mg/kg, dosed compound name [14C]-apixaban, route oral; conditions: in vivo; how it was run: as §3
Adrenal gland = assay: Biodistribution in pregnant Sprague-Dawley rat adrenal gland at 5 mg/kg, po administered as single dose measured after 8 hrs; type: ADME, organism-based; parameters: dose 5 mg/kg, dosed compound name [14C]-apixaban, route oral; conditions: in vivo
Brain [23] = assay: Biodistribution in male Sprague-Dawley rat brain at 5 mg/kg, po administered as single dose measured after 1 hr; type: ADME, organism-based; parameters: dose 5 mg/kg, dosed compound name [14C]-apixaban, route oral; conditions: in vivo

For COc1ccc(-n2nc(C(N)=O)c3c2C(=O)N(c2ccc(N4CCCC[14C]4=O)cc2)CC3)cc1, the Radiolabel recovery (Pancreas [1]) was 0.43 ugequiv/g, the Radiolabel recovery (Rattus norvegicus [2]) was “Not sampled as not visualised in autoradiograph” and the Radiolabel recovery (Rattus norvegicus [3]) was 0.93 ugequiv/g. For the same compound, the Radiolabel recovery (Brain [4]) was under 0.037 ugequiv/g, the Radiolabel recovery (Rattus norvegicus [5]) was 0.22 ugequiv/g and the Radiolabel recovery (Rattus norvegicus [6]) was 2.12 ugequiv/g. For the same compound, the Radiolabel recovery (Rattus norvegicus [7]) was 0.48 ugequiv/g, the Radiolabel recovery (Pancreas [8]) was “Not detected assumed BLQ” and the Radiolabel recovery (Rattus norvegicus [9]) was 0.07 ugequiv/g. It also gave a Radiolabel recovery (Heart [10]) of 0.7 ugequiv/g, a Radiolabel recovery (Lung [11]) of 0.51 ugequiv/g and a Radiolabel recovery (Heart [12]) of 0.54 ugequiv/g. The Radiolabel recovery (Thymus) was 0.06 ugequiv/g, the Radiolabel recovery (Harderian gland) was “Not detected assumed BLQ” and the dose excreted [13] was 93%. The Radiolabel recovery (Pancreas [14]) was 0.62 ugequiv/g, the Radiolabel recovery (Rattus norvegicus [15]) was 0.28 ugequiv/g and the Radiolabel recovery (Lung [16]) was 0.64 ugequiv/g. For the same compound, the Radiolabel recovery [17] was 7.59 µg/mL, the Radiolabel recovery (Liver [18]) was 6.13 ugequiv/g and the Radiolabel recovery (Rattus norvegicus [19]) was 0.77 ugequiv/g. The Radiolabel recovery (Rattus norvegicus [20]) was “Not detected assumed BLQ”, the Radiolabel recovery (Liver [21]) was 0.12 ugequiv/g and the Radiolabel recovery (Rattus norvegicus [22]) was 0.41 ugequiv/g. The Radiolabel recovery (Adrenal gland) was 0.18 ugequiv/g and the Radiolabel recovery (Brain [23]) was under 0.037 ugequiv/g.
